Tests used:
HeLa = assay: Protecting effect against apoptosis induced by TNF-alpha in HeLa cells was determined; type: functional, Homo sapiens
Summary of the method: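 HeLa cells exposed to TNF-a to induce apoptosis, with test inhibitor present. Viability read out as calcein AM uptake. The value reported is the inhibitor concentration giving 50% cell protection.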

Caspase-9 = biological target: T1, Caspase-9 (Homo sapiens, UniProt P55211); assay: Inhibition concentration required against caspase-9
T1 sequence (P55211 whole entry): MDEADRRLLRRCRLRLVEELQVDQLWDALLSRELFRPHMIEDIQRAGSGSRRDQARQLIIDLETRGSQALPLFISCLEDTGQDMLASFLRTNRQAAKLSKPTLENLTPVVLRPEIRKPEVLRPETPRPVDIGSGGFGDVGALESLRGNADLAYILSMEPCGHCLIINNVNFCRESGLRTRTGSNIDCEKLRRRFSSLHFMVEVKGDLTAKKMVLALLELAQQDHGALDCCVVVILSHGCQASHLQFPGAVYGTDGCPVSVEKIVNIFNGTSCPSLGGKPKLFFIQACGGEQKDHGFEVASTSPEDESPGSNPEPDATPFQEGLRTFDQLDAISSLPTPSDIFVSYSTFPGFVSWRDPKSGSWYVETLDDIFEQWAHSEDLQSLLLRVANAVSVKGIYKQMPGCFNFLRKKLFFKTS

[1] = Inhibition concentration required against factor Xa
[2] = biological target: T2, Calpain-1 catalytic subunit (Homo sapiens, UniProt P07384); assay: Inhibition concentration required against calpain-1
T2 sequence (P07384 whole entry): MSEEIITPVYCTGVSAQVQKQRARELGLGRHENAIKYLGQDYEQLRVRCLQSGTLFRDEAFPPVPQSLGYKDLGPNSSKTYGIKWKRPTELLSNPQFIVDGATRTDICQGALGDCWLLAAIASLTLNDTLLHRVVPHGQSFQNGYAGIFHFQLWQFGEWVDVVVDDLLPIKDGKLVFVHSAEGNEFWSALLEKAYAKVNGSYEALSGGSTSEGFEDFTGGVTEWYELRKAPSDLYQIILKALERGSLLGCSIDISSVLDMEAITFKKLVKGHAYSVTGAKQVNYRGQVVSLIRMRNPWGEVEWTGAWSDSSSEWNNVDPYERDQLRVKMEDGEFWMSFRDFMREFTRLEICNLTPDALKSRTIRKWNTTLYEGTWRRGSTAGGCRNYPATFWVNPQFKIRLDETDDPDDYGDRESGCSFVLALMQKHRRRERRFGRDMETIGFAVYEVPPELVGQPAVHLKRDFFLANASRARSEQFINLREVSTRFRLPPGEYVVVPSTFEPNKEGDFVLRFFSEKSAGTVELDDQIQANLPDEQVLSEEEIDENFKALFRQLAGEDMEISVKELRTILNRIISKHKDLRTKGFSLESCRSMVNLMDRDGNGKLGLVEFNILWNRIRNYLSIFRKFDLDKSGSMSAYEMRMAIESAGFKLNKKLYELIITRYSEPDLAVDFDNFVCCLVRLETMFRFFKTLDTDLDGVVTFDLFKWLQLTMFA

[3] = Inhibition concentration required against caspase-1
Caspase-7 = biological target: T3, Caspase-7 (Homo sapiens, UniProt P55210); assay: Inhibition concentration required against caspase-7
T3 sequence (P55210 whole entry): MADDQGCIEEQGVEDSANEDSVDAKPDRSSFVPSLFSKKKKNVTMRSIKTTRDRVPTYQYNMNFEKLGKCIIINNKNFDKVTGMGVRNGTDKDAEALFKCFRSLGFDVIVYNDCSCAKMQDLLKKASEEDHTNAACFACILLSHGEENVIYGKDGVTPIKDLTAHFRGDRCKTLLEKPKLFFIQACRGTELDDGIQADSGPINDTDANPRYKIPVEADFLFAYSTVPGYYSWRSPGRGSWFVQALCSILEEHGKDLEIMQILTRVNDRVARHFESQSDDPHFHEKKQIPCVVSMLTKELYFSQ

Caspase-8 = Caspase-8 (Homo sapiens, UniProt Q14790); assay: Inhibition concentration required against caspase-8
Caspase-8, sequence (Q14790 217-374 limits assumed): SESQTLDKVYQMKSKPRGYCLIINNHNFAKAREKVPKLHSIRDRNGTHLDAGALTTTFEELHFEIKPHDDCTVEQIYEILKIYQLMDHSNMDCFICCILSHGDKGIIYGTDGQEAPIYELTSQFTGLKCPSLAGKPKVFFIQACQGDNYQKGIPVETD
Caspase-8, sequence (Q14790 385-479 limits assumed): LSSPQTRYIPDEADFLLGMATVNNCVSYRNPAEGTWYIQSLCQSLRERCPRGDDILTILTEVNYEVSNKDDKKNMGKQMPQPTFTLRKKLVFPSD

[4] = Inhibition concentration required against cathepsin B; set-up: species or system Homo sapiens
Caspase-3 = biological target: T4, Caspase-3 (Homo sapiens, UniProt P42574); assay: Inhibitory activity against human recombinant caspase-3
T4 sequence (P42574 whole entry): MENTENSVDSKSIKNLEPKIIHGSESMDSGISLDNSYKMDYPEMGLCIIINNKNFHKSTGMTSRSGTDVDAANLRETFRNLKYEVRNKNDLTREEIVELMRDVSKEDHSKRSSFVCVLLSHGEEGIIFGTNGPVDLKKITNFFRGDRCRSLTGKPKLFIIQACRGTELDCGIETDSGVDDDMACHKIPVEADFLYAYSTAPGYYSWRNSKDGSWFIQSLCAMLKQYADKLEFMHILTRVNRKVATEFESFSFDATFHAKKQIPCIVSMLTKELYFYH

[5] = Percent survival of the mice after 3h treatment was determined after induction of apoptosis by anti-Fas antibody; Dose is 0.25 mg/kg; type: functional; conditions: Mus musculus
Summary of the method: (§1)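 Mouse anti-Fas lethality model: mice given 8 µg anti-Fas monoclonal antibody (clone JO-2) IV, then 5 min later an IV dose of inhibitor (0.25–10 mg/kg) or vehicle. The aqueous vehicle contained 50 mM Tris–HCl. Six mice per group. Survivors were counted at 1, 3, 6 and 24 h and at 5 days, expressed as % of the animals in the group.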

[6] = Percent survival of the mice after 5 days treatment was determined after induction of apoptosis by anti-Fas antibody; Dose is 0 mg/kg; type: functional, Mus musculus; summary of the method: as §1
[7] = Percent survival of the mice after 5 days treatment was determined after induction of apoptosis by anti-Fas antibody; Dose is 1 mg/kg; type: functional; conditions: Mus musculus, 120 h; summary of the method: as §1
[8] = Percent survival of the mice after 6 hr treatment was determined after induction of apoptosis by anti-Fas antibody; Dose is 0.25 mg/kg; type: functional; conditions: Mus musculus; summary of the method: as §1
[9] = Percent survival of the mice after 24 hr treatment was determined after induction of apoptosis by anti-Fas antibody; Dose is 0.25 mg/kg; type: functional; conditions: Mus musculus; summary of the method: as §1
[10] = Percent survival of the mice after 5 days treatment was determined after induction of apoptosis by anti-Fas antibody; Dose is 10 mg/kg; type: functional; conditions: Mus musculus, 120 h; summary of the method: as §1
[11] = Percent survival of the mice after 5 days treatment was determined after induction of apoptosis by anti-Fas antibody; Dose is 0.5 mg/kg; type: functional; conditions: Mus musculus, 120 h; summary of the method: as §1
[12] = Percent survival of the mice after 5 days treatment was determined after induction of apoptosis by anti-Fas antibody; Dose is 0.25 mg/kg; type: functional; conditions: Mus musculus, 120 h; summary of the method: as §1
[13] = Percent survival of the mice after 1 hr treatment was determined after induction of apoptosis by anti-Fas antibody; Dose is 0 mg/kg; type: functional, Mus musculus; summary of the method: as §1
[14] = Percent survival of the mice after 1 hr treatment was determined after induction of apoptosis by anti-Fas antibody; Dose is 1 mg/kg; type: functional; conditions: Mus musculus; summary of the method: as §1
[15] = Percent survival of the mice after 3h treatment was determined after induction of apoptosis by anti-Fas antibody; Dose is 0 mg/kg; type: functional, Mus musculus; summary of the method: as §1
[16] = Percent survival of the mice after 3h treatment was determined after induction of apoptosis by anti-Fas antibody; Dose is 1 mg/kg; type: functional; conditions: Mus musculus; summary of the method: as §1
[17] = Percent survival of the mice after 6 hr treatment was determined after induction of apoptosis by anti-Fas antibody; Dose is 0 mg/kg; type: functional, Mus musculus; summary of the method: as §1
[18] = Percent survival of the mice after 6 hr treatment was determined after induction of apoptosis by anti-Fas antibody; Dose is 1 mg/kg; type: functional; conditions: Mus musculus; summary of the method: as §1
[19] = Percent survival of the mice after 1 hr treatment was determined after induction of apoptosis by anti-Fas antibody; Dose is 10 mg/kg; type: functional; conditions: Mus musculus; summary of the method: as §1
[20] = Percent survival of the mice after 24 hr treatment was determined after induction of apoptosis by anti-Fas antibody; Dose is 0 mg/kg; type: functional, Mus musculus; summary of the method: as §1
[21] = Percent survival of the mice after 24 hr treatment was determined after induction of apoptosis by anti-Fas antibody; Dose is 1 mg/kg; type: functional; conditions: Mus musculus; summary of the method: as §1
[22] = Percent survival of the mice after 3h treatment was determined after induction of apoptosis by anti-Fas antibody; Dose is 10 mg/kg; type: functional; conditions: Mus musculus; summary of the method: as §1
[23] = Percent survival of the mice after 6 hr treatment was determined after induction of apoptosis by anti-Fas antibody; Dose is 10 mg/kg; type: functional; conditions: Mus musculus; summary of the method: as §1
[24] = Percent survival of the mice after 1 hr treatment was determined after induction of apoptosis by anti-Fas antibody; Dose is 0.5 mg/kg; type: functional; conditions: Mus musculus; summary of the method: as §1
[25] = Percent survival of the mice after 24 hr treatment was determined after induction of apoptosis by anti-Fas antibody; Dose is 10 mg/kg; type: functional; conditions: Mus musculus; summary of the method: as §1
[26] = Percent survival of the mice after 3h treatment was determined after induction of apoptosis by anti-Fas antibody; Dose is 0.5 mg/kg; type: functional; conditions: Mus musculus; summary of the method: as §1
[27] = Percent survival of the mice after 6 hr treatment was determined after induction of apoptosis by anti-Fas antibody; Dose is 0.5 mg/kg; type: functional; conditions: Mus musculus; summary of the method: as §1
[28] = Percent survival of the mice after 1 hr treatment was determined after induction of apoptosis by anti-Fas antibody; Dose is 0.25 mg/kg; type: functional; conditions: Mus musculus; summary of the method: as §1
[29] = Percent survival of the mice after 24 hr treatment was determined after induction of apoptosis by anti-Fas antibody; Dose is 0.5 mg/kg; type: functional; conditions: Mus musculus; summary of the method: as §1

For `CC(C)[C@H](NC(=O)OCc1ccc(Cl)cc1Cl)C(=O)NC(CC(=O)O)C(=O)CF` (stereo not given in full), the Protection (HeLa) was 100 nM, the IC50 (Caspase-9) was 9 nM and the IC50 [1] was over 100000 nM. The IC50 [2] was about 5000 nM, the IC50 [3] was 26 nM and the IC50 (Caspase-7) was 10 nM. For the same compound, the IC50 (Caspase-8) was 6 nM, the IC50 [4] was about 10000 nM and the IC50 (Caspase-3) was 25 nM. The survival at 0.25 mg/kg [5] was 100%, the Survival [6] was 0% and the survival at 1 mg/kg [7] was 100%. It also gave a survival at 0.25 mg/kg [8] of 83%, a survival at 0.25 mg/kg [9] of 33% and a survival at 10 mg/kg [10] of 100%. It also gave a survival at 0.5 mg/kg [11] of 50%, a survival at 0.25 mg/kg [12] of 16% and a Survival [13] of 0%. For the same compound, the survival at 1 mg/kg [14] was 100%, the Survival [15] was 0% and the survival at 1 mg/kg [16] was 100%. It also gave a Survival [17] of 0%, a survival at 1 mg/kg [18] of 100% and a survival at 10 mg/kg [19] of 100%. It also gave a Survival [20] of 0%, a survival at 1 mg/kg [21] of 100% and a survival at 10 mg/kg [22] of 100%. The survival at 10 mg/kg [23] was 100%, the survival at 0.5 mg/kg [24] was 100% and the survival at 10 mg/kg [25] was 100%. For the same compound, the survival at 0.5 mg/kg [26] was 100%, the survival at 0.5 mg/kg [27] was 83% and the survival at 0.25 mg/kg [28] was 100%. For the same compound, the survival at 0.5 mg/kg [29] was 50%.

`CC(C)[C@H](NC(=O)OCc1cc(Cl)ccc1Cl)C(=O)NC(CC(=O)O)C(=O)CF` (stereo not given in full) gave a Protection (HeLa) of 100 nM.

With `CC(C)[C@H](NC(=O)OCc1ccc(Cl)c(Cl)c1)C(=O)NC(CC(=O)O)C(=O)CF` (stereo not given in full) the Protection (HeLa) was 150 nM.

`COC(=O)N[C@H](C(=O)NC(CC(=O)O)C(=O)CF)C(C)C` (stereo not given in full) gave a Protection (HeLa) of 500 nM.

Work on `CC(C)[C@H](NC(=O)OCc1ccccc1)C(=O)NC(CC(=O)O)C(=O)CF` (stereo not given in full) yielded a Protection (HeLa) of 250 nM.

`CC(C)[C@H](NC(=O)OCC1CCCC1)C(=O)NC(CC(=O)O)C(=O)CF` (stereo not given in full) gave a Protection (HeLa) of 300 nM.

`CC(C)[C@H](NC(=O)OCc1ccc(F)cc1)C(=O)NC(CC(=O)O)C(=O)CF` (stereo not given in full) showed a Protection (HeLa) of 150 nM.

Reference: ChEMBL document CHEMBL1137919, “Dipeptidyl aspartyl fluoromethylketones as potent caspase inhibitors: SAR of the N-protecting group” (Bioorg Med Chem Lett, 2004)
